From PubChem BioAssay
Shown are actives, neighbours in structure and some others; about 11% of the full set was active somewhere.
G6PDH counter = L. mesenteroides G6PDH inhibitors, counter-screen for G6PDH-coupled screening assays, biochemical, Leuconostoc mesenteroides enzyme. Purified L. mesenteroides G6PDH, diaphorase/resazurin coupled fluorescence, 45 min. inhibition, % at 5 µM. 200,000 tested, 0.12% active
WT yeast gro inh = growth inhibition of WT strain, primary screen, mitochondrial fusion inhibitor project, WT and mutant strains, chemical genetic; inhibition, % at 10 µM; AID 1362, 2008; mitochondrial fusion phenotypic screen; 190,000 tested, 2.1% active; in the data active means inhibition above about 58%; tested in S. cerevisiae
Diaphorase act = compounds boosting diaphorase resazurin reduction – biochemical, uHTS, resorufin fluorescence, counter-screen for diaphorase-coupled primary assays, primary screen. activation factor at 20 µM. 190,000 tested, 0.005% active. AID 1229, 2008. Diaphorase/resazurin coupled assay, 16 min; active compounds read high; 1 = vehicle wells, 0 = NADH-free wells;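 active means diaphorase activity raised at least twofold by the compound at 20 µM; inactive means activation factor below 2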
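Material: purified diaphorase enzyme from Clostridium kluyveri / Medium: HEPES pH 7.4 buffer with MgCl2 and Tween 20 / Schedule: enzyme reaction of 16 min at room temperature / Measured by: resorufin fluorescence, excitation 544 nm, emission 590 nm / Evaluation: rise in resorufin formation, marking diaphorase activation or chemical reduction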
Diaph inh CS = diaphorase inhibitors and chemical oxidizers, primary screen, counter-screen for diaphorase-coupled primary assays, biochemical, uHTS, resorufin fluorescence. AID 1217, 2008. 190,000 tested, 0.69% active. inhibition, % at 20 µM. diaphorase resazurin-to-resorufin fluorescence, NADH, 16 min; bacterial (C. kluyveri) enzyme, not human;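 active means primary screen inhibition at 20 µM above a set limit, cut at about 50% in these data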;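 further: plate controls were DMSO with full reaction for no effect and wells lacking NADH for full effect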
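System: Diaphorase enzyme from Clostridium kluyveri | Amount: Enzyme working solution with 0.14 U/mL diaphorase | Benchmarks: No-NADH positive control and DMSO neutral control | Signal: Fluorescence of resorufin formed from resazurin, Ex 544/Em 590 nm | Schedule: 16-min room-temperature incubation before reading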
Lmaj promast = Leishmania major promastigote growth inhibition, primary screen; Leishmania major promastigotes, resazurin fluorescence viability; inhibition, % at 10 µM; 200,000 tested, 9% active;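 further: promastigotes grown with compound for 44 hours at 28 °C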
* = called active by the depositor; nt = not tested or not shown. Unless noted, no stated cut-off is given here; in the data, active means inhibition above about 50%; inactive means the rest.

SMILES	G6PDH counter	WT yeast gro inh	Diaphorase act	Diaph inh CS	Lmaj promast
COc1cccc(OCCCN2CCCCC2)c1	1.7	15.7	0.9	7.3	95.6*
O=S(=O)(Nc1ccc(-n2cccc2)cc1)c1ccc(Cl)cc1Cl	-19.0	87.9*	0.7	29.9	-5.7
Cc1cc([N+](=O)[O-])nn1CCCC(=O)NCc1ccc(F)cc1	2.0	-7.6	1.1	-5.1	-8.8
CCOc1ccc(NC(c2ccccn2)c2oc(CO)cc(=O)c2O)cc1 (configuration not stated)	16.1	1.8	0.7	30.1	0.5
COc1cc(/C=C/C(=O)c2c(O)cc(C)oc2=O)cc(OC)c1O	9.7	-9.6	0.8	18.4	97.1*
CC(C)(C)C(=O)CNS(=O)(=O)c1ccc(S(=O)(=O)NC2CCCC2)cc1	7.3	8.7	0.9	8.5	15.5
Cc1cccc(NC(=O)C2CCCN2/C=C/C(=O)C(F)(F)F)c1C (configuration not stated)	8.8	7.6	1	4.7	-3.2
COc1ccc(/C=C2\CCCC3C2=NC(=S)NC3c2ccc(OC)cc2)cc1 (configuration not stated)	0.8	71.6*	0.8	21.9	28.8
CCOc1cc(S(=O)(=O)N2CCC(Cc3ccccc3)CC2)c(OCC)cc1-n1cnnn1	1.1	23.1	0.9	11.6	23.2
Cc1nn(-c2ccccc2)c(Cl)c1/C=C(\C#N)C(=O)NC(C)C	6.5	10.6	0.9	5.0	99.9*
O=C(NC(Cc1c[nH]c2ccccc12)C(=O)O)c1ccc(Br)cc1 (configuration not stated)	3.0	-16.4	1.1	-13.4	-6.0
CN1C(=O)CSc2ccc(NC(=O)N3CCOCC3)cc21	0.8	18.5	0.9	9.3	-5.2
Cc1ccc(S(=O)(=O)/N=C(\c2ccccc2)N(C)S(=O)(=O)c2ccccc2)cc1	27.6	2.1	1	-3.4	63.2*
CCN(CC)CCNC(=S)Nc1ccc2nc(N3CCCC3)cc(C)c2c1	-3.7	1.0	1.1	-11.9	86.1*
Cc1cccc(C(=O)NC(=S)Nc2ccccc2C(=O)O)c1	8.6	21.9	0.5	51.1*	-3.0
CC1CN(S(=O)(=O)c2cccc(C(=O)Nc3ccc(S(=O)(=O)Nc4ncccn4)cc3)c2)CC(C)O1 (configuration not stated)	1.7	-11.0	0.9	9.2	1.1
O=c1c2cc3c(=O)n(-c4ccccc4O)c(=O)c3cc2c(=O)n1-c1ccccc1O	3.2	4.7	0.8	17.0	-1.6
COc1cccc(CNCCc2c[nH]c3ccccc23)c1OCc1ccc(F)cc1	-0.4	24.1	1	-0.7	100.4*
CC1Cc2cc(C3(O)C(=O)c4ccccc4C3=O)ccc2N1 (configuration not stated)	0.8	-6.1	0.9	5.2	-6.0
COc1ccc(NC(=O)Cn2nnc(-c3ccc(CN4CCOCC4)cc3)n2)c(OC)c1	16.4	-5.6	0.9	14.6	83.3*
Cc1cc(C(=O)NCCCN2CCCC2=O)no1	-15.5	4.3	0.9	11.4	-2.3
CCC(=O)Nc1ccc(N2CCN(S(C)(=O)=O)CC2)cc1	7.0	9.2	0.9	5.5	67.0*
CCOc1ccccc1-c1cc(C(=O)N/N=C/c2ccc3c(c2)OCO3)c2ccccc2n1	1.0	20.1	0.8	15.3	50.7*
C=CCn1c(N)c(C(=O)OC(C)CC)c2nc3ccccc3nc21 (configuration not stated)	-2.7	2.9	0.9	13.6	99.9*
COCCCNCCOc1ccc(C)cc1[N+](=O)[O-]	2.9	-0.3	0.9	11.0	89.5*
SMILES	G6PDH counter	WT yeast gro inh	Diaphorase act	Diaph inh CS	Lmaj promast
O=C(Nc1ccccc1N1CCOCC1)C1CCN(S(=O)(=O)c2ccccc2F)CC1	-15.1	4.3	0.9	12.5	56.5*
Cc1ccc(NC(=O)COC(=O)C(NS(=O)(=O)c2ccc(Cl)cc2)C(C)O)cc1C (configuration not stated)	11.2	-11.4	0.9	14.8	5.1
Nc1c(C(=O)NCC2CCCO2)sc2nc3c(c(-c4ccco4)c12)CC/C3=C\c1ccco1 (configuration not stated)	8.9	12.4	0.1	89.3*	1.2
CC1CCc2cc(F)ccc2N1C(=O)C1(C)CC1(Cl)Cl (configuration not stated)	4.8	18.6	0.9	10.7	0.0
COc1ccc(Cn2c(-c3ccco3)nc3oc4cc(OC)ccc4c(=O)c3c2=O)cc1	-1.6	0.6	0.9	14.3	24.6
Cc1nc(Oc2ccc(Cl)cc2)c2oc3ccccc3c2n1	6.1	17.3	0.9	9.1	1.9
CCCCSc1nc(C)cc(SCC(=O)N/N=C/c2ccccc2)n1	7.5	12.2	1	4.0	22.0
Cc1ccc(NC(=O)CN(Cc2ccccc2)S(C)(=O)=O)cc1C	1.7	14.1	0.8	15.4	-4.7
CC(C)CCNC(=O)Cc1csc(-c2ccccc2)n1	11.4	-12.1	0.9	9.7	4.0
CC(C)c1cccc(C(C)C)c1NC(=O)CCl	0.8	6.3	0.9	9.7	17.1
Cc1cc(=O)c2ccc3ccccc3c2[nH]1	0.3	4.0	0.8	17.7	54.1*
O=C(c1ccc(-c2ccccc2)cc1)C1CCCN(C(=O)c2ccncc2)C1 (configuration not stated)	6.5	28.1	nt	nt	16.6
COC(=O)c1cn(-c2ccc(Cl)cc2)c(=O)c2ccccc12	-3.7	2.5	0.9	8.4	57.8*
Cc1cc(C)c([N+](=O)[O-])cc1NC(=O)CCSc1ccccc1Cl	0.6	-8.6	0.8	24.5	55.4*
Cc1ccccc1OCC(=O)OCC(=O)NCC1CCCO1 (configuration not stated)	-0.2	-29.4	1.1	-5.4	-13.7
O=C1c2c(O)cc(O)cc2O[C@H](c2ccc(O)c(O)c2)[C@@H]1O	35.9	-4.8	0.5	54.0*	nt
COc1ccc(NC(=O)COc2cccnc2[N+](=O)[O-])cc1OC	-1.9	-4.7	0.9	10.1	-2.1
Cc1c(C(=O)NCCCN2CCOCC2)oc2ccc(S(=O)(=O)N3CCOCC3)cc12	-1.5	-3.6	0.9	5.8	1.0
COc1cccc(NC(=O)C(=O)N/N=C/c2cc(C)n(-c3ccc(Cl)c(Cl)c3)c2C)c1	-4.5	29.4	0.9	11.8	-1.7
CCCCC(O)CN1CCC(c2ccccc2)CC1 (configuration not stated)	2.9	-1.2	0.9	14.6	93.1*
c1ccc2c(c1)[nH]c1c(N3CCC4(CC3)OCCO4)ncnc12	0.8	16.7	0.8	15.7	25.1
O=C(CCNS(=O)(=O)c1cccs1)NC1CCN(Cc2ccccc2)CC1	-2.2	-9.0	1	-3.9	14.6
Cc1ccc(SCc2[nH]nc3c2C(c2ccco2)C(C#N)=C(N)O3)cc1 (configuration not stated)	3.6	1.8	0.7	32.5	61.7*
O=C(Nc1cccc(F)c1)N(Cc1ccc(Cl)cc1)CC(O)C(F)(F)F (configuration not stated)	-3.7	70.6*	0.9	12.2	100.6*
